Measured values: ChEMBL document CHEMBL4616711, “Discovery of 2,6-Dimethylpiperazines as Allosteric Inhibitors of CPS1” (ACS Med Chem Lett, 2020)
pIC50: −log10 of the molar value. Converted amounts (≈) assume the structure as drawn.

How the values were obtained:
[1] = molecular target: T1, Carbamoyl-phosphate synthase [ammonia], mitochondrial (Homo sapiens, UniProt P31327); assay: Allosteric inhibition of His-tagged CPS1 (unknown origin) expressed in baculovirus infected Sf21 insect cells assessed as reduction in ADP level preincubated for 20 mins followed by ATP addition measured after 60 mins by ADP-Glo assay
T1 sequence (P31327 whole entry): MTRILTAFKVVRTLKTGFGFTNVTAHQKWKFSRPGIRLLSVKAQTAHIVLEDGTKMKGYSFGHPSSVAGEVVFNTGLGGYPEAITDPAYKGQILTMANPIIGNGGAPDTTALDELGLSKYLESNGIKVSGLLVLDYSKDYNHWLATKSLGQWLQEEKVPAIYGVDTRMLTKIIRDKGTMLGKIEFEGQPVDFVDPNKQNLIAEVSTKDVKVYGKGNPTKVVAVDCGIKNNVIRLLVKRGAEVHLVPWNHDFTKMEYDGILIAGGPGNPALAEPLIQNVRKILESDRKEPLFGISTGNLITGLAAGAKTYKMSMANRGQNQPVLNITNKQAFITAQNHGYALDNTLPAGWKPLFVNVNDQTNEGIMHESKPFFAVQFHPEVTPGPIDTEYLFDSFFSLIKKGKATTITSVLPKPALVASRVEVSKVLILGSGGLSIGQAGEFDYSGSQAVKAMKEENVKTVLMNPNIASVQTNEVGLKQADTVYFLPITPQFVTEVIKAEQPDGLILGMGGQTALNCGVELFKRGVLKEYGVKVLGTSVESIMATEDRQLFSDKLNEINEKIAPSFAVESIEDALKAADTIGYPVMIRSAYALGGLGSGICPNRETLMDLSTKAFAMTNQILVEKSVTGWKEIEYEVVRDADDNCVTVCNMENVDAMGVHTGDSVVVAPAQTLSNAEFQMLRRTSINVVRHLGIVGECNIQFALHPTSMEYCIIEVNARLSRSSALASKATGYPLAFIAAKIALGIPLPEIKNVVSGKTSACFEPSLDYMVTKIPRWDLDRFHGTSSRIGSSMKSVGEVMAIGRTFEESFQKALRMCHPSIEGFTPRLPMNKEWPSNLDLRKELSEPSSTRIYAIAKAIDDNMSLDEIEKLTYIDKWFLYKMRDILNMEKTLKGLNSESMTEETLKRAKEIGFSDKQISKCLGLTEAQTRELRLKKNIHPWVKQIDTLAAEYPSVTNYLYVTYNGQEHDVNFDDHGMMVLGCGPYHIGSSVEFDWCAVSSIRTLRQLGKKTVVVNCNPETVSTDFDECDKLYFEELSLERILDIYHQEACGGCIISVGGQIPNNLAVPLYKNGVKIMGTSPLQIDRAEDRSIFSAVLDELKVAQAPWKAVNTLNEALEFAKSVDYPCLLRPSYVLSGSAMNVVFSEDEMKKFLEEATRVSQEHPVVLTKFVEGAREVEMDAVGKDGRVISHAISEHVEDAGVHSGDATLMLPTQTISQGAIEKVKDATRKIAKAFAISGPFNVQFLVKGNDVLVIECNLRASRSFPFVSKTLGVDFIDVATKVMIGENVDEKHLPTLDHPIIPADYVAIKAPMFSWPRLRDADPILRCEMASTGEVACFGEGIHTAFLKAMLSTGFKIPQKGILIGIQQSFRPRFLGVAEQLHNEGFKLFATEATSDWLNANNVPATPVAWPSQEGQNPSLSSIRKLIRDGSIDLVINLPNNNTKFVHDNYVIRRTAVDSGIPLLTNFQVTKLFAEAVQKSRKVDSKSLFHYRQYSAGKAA
Procedure, shortened: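 CPS1 activity read as ADP formation in the presence of inhibitor. IC50 taken as the average of at least two experimental replicates (N = 2).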

[2] = molecular target: T1, Carbamoyl-phosphate synthase [ammonia], mitochondrial; assay: Inhibition of CPS1 in human pooled hepatocytes assessed as reduction in urea production measured after 16 hrs in presence of NH4Cl by tecan-plate reader analysis; assay type: cell-based; conditions: for pIC50: read-out: IC50
Procedure, shortened: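 Primary human hepatocytes given 10 mM NH4Cl together with compound over a concentration series. Urea secreted into the medium measured after 16 h. IC50 derived from the inhibition of urea production.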

[3] = Clearance in human pooled hepatocytes assessed per million cells at 1 uM measured up to 120 mins by LC-MS/MS analysis; assay type: ADME, cell-based, Hepatocyte; conditions: read-out: CLH
[4] = Kinetic solubility in Dulbecco's phosphate buffer saline at pH 7.4 by UPLC analysis; assay type: physicochemical; conditions: Dulbecco's phosphate buffered saline, read-out: Kinetic_solubility
[5] = molecular target: Multifunctional protein CAD (Homo sapiens, UniProt P27708); assay: Inhibition of CAD (unknown origin) CSP2 activity expressed in Escherichia coli BL21 (DE3) preincubated for 20 mins followed by ATP addition measured after 60 mins by ADP-Glo assay
Multifunctional protein CAD, sequence (P27708 whole entry): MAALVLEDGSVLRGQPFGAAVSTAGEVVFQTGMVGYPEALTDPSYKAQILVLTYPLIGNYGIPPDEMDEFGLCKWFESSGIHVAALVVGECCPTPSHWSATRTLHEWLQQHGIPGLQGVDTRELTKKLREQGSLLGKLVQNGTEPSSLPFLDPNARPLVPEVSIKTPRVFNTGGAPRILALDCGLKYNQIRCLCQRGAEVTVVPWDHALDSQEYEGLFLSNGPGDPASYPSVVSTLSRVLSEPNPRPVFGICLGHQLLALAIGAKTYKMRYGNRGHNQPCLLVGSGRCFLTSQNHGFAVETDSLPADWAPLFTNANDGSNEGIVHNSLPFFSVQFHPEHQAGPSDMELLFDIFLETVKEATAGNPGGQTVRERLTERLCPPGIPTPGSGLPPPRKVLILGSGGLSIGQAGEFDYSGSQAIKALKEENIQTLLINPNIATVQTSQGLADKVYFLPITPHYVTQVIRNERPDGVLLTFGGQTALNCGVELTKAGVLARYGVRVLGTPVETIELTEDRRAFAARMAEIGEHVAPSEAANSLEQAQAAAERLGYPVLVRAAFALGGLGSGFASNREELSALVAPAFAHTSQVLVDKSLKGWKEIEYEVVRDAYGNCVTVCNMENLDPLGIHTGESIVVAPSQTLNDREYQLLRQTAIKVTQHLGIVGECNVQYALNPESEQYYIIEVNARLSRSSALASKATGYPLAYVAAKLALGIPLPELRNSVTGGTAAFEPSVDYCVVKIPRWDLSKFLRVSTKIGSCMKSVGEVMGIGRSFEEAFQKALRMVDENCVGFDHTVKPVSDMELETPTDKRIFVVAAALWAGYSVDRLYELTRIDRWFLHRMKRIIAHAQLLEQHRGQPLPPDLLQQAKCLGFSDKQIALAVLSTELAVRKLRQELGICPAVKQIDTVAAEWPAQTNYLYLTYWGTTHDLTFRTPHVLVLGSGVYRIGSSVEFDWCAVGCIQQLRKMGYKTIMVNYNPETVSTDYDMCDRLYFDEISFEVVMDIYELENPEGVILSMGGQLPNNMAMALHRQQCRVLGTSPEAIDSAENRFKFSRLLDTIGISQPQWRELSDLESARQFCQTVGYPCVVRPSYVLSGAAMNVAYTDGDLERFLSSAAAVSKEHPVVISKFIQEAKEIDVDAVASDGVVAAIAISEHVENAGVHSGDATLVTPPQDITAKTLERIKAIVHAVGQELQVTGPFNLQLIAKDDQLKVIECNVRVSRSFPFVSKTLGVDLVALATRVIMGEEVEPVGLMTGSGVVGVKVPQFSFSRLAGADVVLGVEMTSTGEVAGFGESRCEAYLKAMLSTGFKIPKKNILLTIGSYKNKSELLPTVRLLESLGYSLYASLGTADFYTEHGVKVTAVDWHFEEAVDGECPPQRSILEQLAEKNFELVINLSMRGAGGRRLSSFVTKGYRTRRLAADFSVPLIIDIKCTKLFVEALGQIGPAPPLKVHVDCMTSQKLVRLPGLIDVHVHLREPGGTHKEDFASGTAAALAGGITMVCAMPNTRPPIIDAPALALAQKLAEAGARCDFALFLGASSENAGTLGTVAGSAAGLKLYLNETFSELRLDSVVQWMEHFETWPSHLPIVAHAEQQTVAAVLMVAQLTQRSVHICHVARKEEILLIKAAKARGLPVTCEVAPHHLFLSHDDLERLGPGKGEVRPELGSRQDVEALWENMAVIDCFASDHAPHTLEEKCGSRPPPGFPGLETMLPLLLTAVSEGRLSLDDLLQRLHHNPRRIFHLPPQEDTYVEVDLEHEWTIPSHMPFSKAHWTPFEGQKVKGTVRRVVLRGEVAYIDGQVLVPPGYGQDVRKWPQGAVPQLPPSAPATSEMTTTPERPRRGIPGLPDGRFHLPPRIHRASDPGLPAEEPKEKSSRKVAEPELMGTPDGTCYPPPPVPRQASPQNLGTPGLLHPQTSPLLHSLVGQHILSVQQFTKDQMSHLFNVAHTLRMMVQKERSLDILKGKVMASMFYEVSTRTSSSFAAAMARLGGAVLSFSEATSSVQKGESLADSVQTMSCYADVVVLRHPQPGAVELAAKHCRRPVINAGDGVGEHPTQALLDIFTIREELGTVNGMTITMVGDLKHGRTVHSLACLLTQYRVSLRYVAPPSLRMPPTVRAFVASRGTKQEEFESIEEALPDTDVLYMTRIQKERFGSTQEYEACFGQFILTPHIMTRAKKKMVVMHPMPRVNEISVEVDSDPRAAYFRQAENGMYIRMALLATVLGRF

[6] = Apparent permeability across apical to basolateral membrane in human Caco2 cells at 5 uM incubated for 2 hrs by LC-MS/MS analysis; assay type: ADME, cell-based; conditions: Caco-2

Compound | pIC50 [1] | also measured
COc1ccc(C(=O)C2CCN(C(=O)c3ccc(OC)cc3F)CC2)c(F)c1 | 4.67 | –
COc1ccc(C(=O)N2[C@H](C)CN(C(=O)c3cc(NC(C)=O)ccc3F)C[C@H]2C)c(F)c1 | < 4.18 | –
COc1ccc(C(=O)N2[C@H](C)CN(C(=O)c3cccc(OC)c3F)C[C@H]2C)c(F)c1 | < 4.18 | –
COc1ccc(C(=O)N2[C@H](C)CN(C(=O)c3ccc4cc(C)[nH]c4c3)C[C@H]2C)c(F)c1 | – | pIC50 [2]: 6.00
COc1ccc(C(=O)N2CC3CC2CN3C(=O)c2ccc(OC)cc2F)c(F)c1 | < 4.18 | –
COc1ccc(C(=O)N2[C@H](C)CN(C(=O)c3ccc4[nH]ccc4c3)C[C@H]2C)c(F)c1 | < 4.18 | IC50 [2]: Not Active
COc1ccc(C(=O)N2[C@H](C)CN(C(=O)c3cc(OC)ccc3F)C[C@H]2C)c(F)c1 | < 4.18 | –
COc1ccc(C(=O)N2CC(C)N(C(=O)c3ccc(OC)cc3F)CC2C)c(F)c1 (stereo not drawn) | 4.94 | –
COc1ccc(C(=O)N2CCCN(C(=O)c3ccc(OC)cc3F)CC2)c(F)c1 | 4.72 | –
COc1ccc(C(=O)N2[C@H](C)CN(C(=O)c3ccc4ccn(C)c4c3)C[C@H]2C)c(F)c1 | – | IC50 [2]: Not Active
Cc1csc(NC(=O)C2CCN(C(=O)N(C)Cc3ccccc3)CC2)n1 | 5.82 | hepatocyte CLint at 1 µM [3]: 35 µL/min/1e6 cells

Continued by rising pIC50 [1], values first:

pIC50 [1] | Compound | also measured
5.85 | COc1ccc(C(=O)N2C[C@@H](C)N(C(=O)c3ccc(OC(C)C)cc3F)[C@H](C)C2)c(F)c1 | –
5.89 | COc1ccc(C(=O)N2C[C@@H](C)N(C(=O)c3ccc(F)cc3F)[C@H](C)C2)c(F)c1 | –
6.42 | CCOc1ccc(C(=O)N2[C@H](C)CN(C(=O)c3ccc(OC)cc3F)C[C@H]2C)c(F)c1 | –
6.89 | CCOc1ccc(C(=O)N2C[C@@H](C)N(C(=O)c3ccc(OC)cc3F)[C@H](C)C2)c(F)c1 | –
7.18 | COc1ccc(C(=O)N2[C@H](C)CN(C(=O)c3ccc4cc[nH]c4c3)C[C@H]2C)c(F)c1 | solubility kinetic [4]: 148 µM (≈ 60.6 µg/mL); pIC50 [5]: ≤ 4.00; pIC50 [2]: 6.62; Papp A→B at 2 h, 5 µM [6]: 12.3 ×10⁻⁶ cm/s; hepatocyte CLint at 1 µM [3]: 8.7 µL/min/1e6 cells
